Results published in publication PMC2582604 (Nucleic Acids Research, 2008).

Key:
[1] = system: HeLa pLuc705 cells; experiment: HeLa pLuc705 splicing redirection, luciferase upregulation; type: cell-based
Method in brief: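 HeLa pLuc705 cells were seeded at 1.75 × 10^5/well and grown overnight. Test compound was added for 4 h in OptiMEM without transfection agent, then diluted with DMEM/10% FBS for a further 20 h. Cells were washed in ice-cold PBS and lysed. Luminescence was normalised to BCA protein (550 nm) and expressed as RLU/µg protein or fold over background. Triplicates averaged.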

[2] = Serum stability assay; type: in vitro ADME, mouse; details: 37°C
Method in brief: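 Conjugate (20 μM) incubated at 37°C in PBS with 20% mouse serum (from clotted blood of female Balb/c mice, cleared by 3 × 30 min centrifugation at 4°C). Aliquots at 0, 15, 30, 60 and 120 min were quenched in 10% dichloroacetic acid in H2O/CH3CN (50/50) and held at –20°C. Supernatant after protein pelleting was analysed by MALDI-TOF MS; cleavage sites were assigned from fragment masses, semi-quantitatively.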

[3] = system: HeLa pLuc705 cells; experiment: Energy dependence of uptake; type: cell-based; details: 1 µM conjugate, 30 min pre-incubation, 1 h incubation, luciferase read-out
Method in brief: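 Cells pre-incubated 30 min in OptiMEM at either 37°C or 4°C. Conjugate was then added at 1 μM final and incubation continued 1 h. Read-out was luciferase in lysates, normalised to BCA protein, as in the splicing redirection assay.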

[4] = system: HeLa pLuc705 cells; experiment: Endocytosis inhibitor study, luciferase read-out; type: cell-based; details: 1 μM conjugate
Method in brief: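 HeLa pLuc705 cells pre-incubated 30 min in OptiMEM at 37°C with inhibitor: chlorpromazine 30 μM or K+ depletion (clathrin), nystatin 50 μM or filipin-III 5 μg ml–1 (caveolae), methyl-β-cyclodextrin 2.5 mM or EIPA 1 mM (macropinocytosis). Inhibitor levels and timings were set to spare protein synthesis. Conjugate then added to 1 μM final for 30 min. Luciferase read as in the splicing assay.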

[5] = system: aberrant β-globin intron 705 site in HeLa pLuc705 cells; experiment: HeLa pLuc705 splicing redirection, RT-PCR analysis; type: cell-based; details: RT-PCR assay
Method in brief: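 HeLa pLuc705 cells were treated with increasing conjugate concentrations as in the luciferase assay (4 h OptiMEM, then 20 h with added serum medium). Total RNA was extracted from the leftover lysate after luciferase and protein measurement. RT-PCR products were separated on 2% agarose and gels scanned to quantify aberrant versus correctly spliced RNA. EC50 of splicing redirection was taken from the dose series.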

[6] = system: dystrophin pre-mRNA exon 23 in mdx myoblasts; experiment: Exon skipping after electroporation into mdx myoblasts; type: cell-based, mouse; details: 0.5 nmol electroporated into mdx myoblasts, 24 h, nested RT-PCR
Method in brief: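 H2K mdx myoblasts (undifferentiated) were grown 2 days at 33°C, 10% CO2, in 20% FBS/DMEM with interferon γ, then trypsinised. 1.5 × 10^6 cells/100 µl Nucleofector Solution V were pulsed with 0.5 nmol PNA, conjugate or sense control PNA (program T-020). Cells rested 10 min at room temperature in OptiMEM, then cultured 24 h on gelatin at 33°C. Total RNA underwent one-step RT-PCR then nested PCR; 2% agarose gel.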

(R-Ahx-R)3IHILFQNdRRMKWHKBC [Pip2b–PNA705]
activity compared to RXR4–PNA705 ([1]; HeLa pLuc705, absence of transfection or permeabilization agent): 3- to 4 fold
stability to serum proteolysis ([2]; 20 μM conjugate, PBS with 20% mouse serum, 1 h, MALDI-TOF MS): predominantly stable for 1 h
uptake mechanism from splicing redirection activity at 37°C and 4°C [3]: energy-dependent uptake mechanism
effect of EIPA on luciferase expression ([4]; EIPA 1 mM (macropinocytosis)): no effect
inhibitory effect of fillipin-III on luciferase expression ([4]; fillipin-III 5 μg ml–1 (caveolae)): 36%
effect of methyl-β-cyclodextrin on luciferase expression ([4]; methyl-β-cyclodextrin 2.5 mM (macropinocytosis)): increased luciferase expression
inhibitory effect of nystatin on luciferase expression ([4]; nystatin 50 μM (caveolae)): 12%

(R-Ahx-R)3IdKILFQNdRRMKWHKBC [Pip2a–PNA705]
uptake mechanism from splicing redirection activity at 37°C and 4°C [3]: energy-dependent uptake mechanism

(RXR)3-IKILFQN-R|RMKWKKC [Pip1–PNA705]
EC50 improvement relative to R6Pen–PNA [5]: about 2 fold
fold increase in luminescence compared to R6Pen–PNA705 ([1]; at similar concentrations, HeLa pLuc705 luciferase assay): two to three times
time to full cleavage in 20% mouse serum ([2]; 20 μM conjugate, PBS with 20% mouse serum, MALDI-TOF MS): ≤ 1 h
major serum proteolytic cleavage site ([2]; 20% mouse serum, fragment masses by MALDI-TOF MS): between amino acids R17 and R18
uptake mechanism from splicing redirection activity at 37°C and 4°C [3]: energy-dependent uptake mechanism

sense control PNA: sense 20-mer PNA control sequence AGGTAAGCCGAGGTTTGGCC (all peptide nucleic acid (PNA))
exon skipping after electroporation [6]: no exon skipping
